Laboratory results published in ChEMBL document CHEMBL1287651, “Synthesis and in vitro antibacterial activity of fluoroquinolone derivatives containing 3-(N'-alkoxycarbamimidoyl)-4-(alkoxyimino) pyrrolidines” (2010).
≈ marks a conversion by molar mass, not a printed value.

Legend:
Format in all cases: functional
[1] = tested on: Enterococcus faecium; assay: Antibacterial activity against Enterococcus faecium 08-2 after 18 to 24 hrs by twofold serial dilution method
In short: (§1)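 MIC determined by the standard twofold serial dilution method on agar media, screening against Gram-positive and Gram-negative strains. Levofloxacin and gemifloxacin were run alongside as reference drugs.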

[2] = tested on: Streptococcus pneumoniae; assay: Antibacterial activity against Streptococcus pneumoniae 08-4 after 18 to 24 hrs by twofold serial dilution method; in short: as §1
[3] = tested on: Pseudomonas aeruginosa; assay: Antibacterial activity against Pseudomonas aeruginosa 09-33 after 18 to 24 hrs by twofold serial dilution method; in short: as §1
[4] = tested on: Pseudomonas aeruginosa; assay: Antibacterial activity against Pseudomonas aeruginosa 09-32 after 18 to 24 hrs by twofold serial dilution method; in short: as §1
[5] = tested on: Escherichia coli; assay: Antibacterial activity against Escherichia coli 08-22 after 18 to 24 hrs by twofold serial dilution method; in short: as §1
[6] = tested on: Staphylococcus epidermidis; assay: Antibacterial activity against methicillin-sensitive Staphylococcus epidermidis 09-3 after 18 to 24 hrs by twofold serial dilution method
In short: (§2)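 Standard twofold serial agar dilution method on agar media for MIC determination. Screened against representative Gram-positive and Gram-negative strains. Levofloxacin and GMFX served as control drugs.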

[7] = tested on: Klebsiella pneumoniae; assay: Antibacterial activity against Klebsiella pneumoniae 09-21 after 18 to 24 hrs by twofold serial dilution method; in short: as §1
[8] = tested on: Staphylococcus epidermidis; assay: Antibacterial activity against methicillin-sensitive Staphylococcus epidermidis 09-6 after 18 to 24 hrs by twofold serial dilution method; in short: as §2
[9] = tested on: Staphylococcus epidermidis; assay: Antibacterial activity against methicillin-resistant Staphylococcus epidermidis 09-3 after 18 to 24 hrs by twofold serial dilution method; in short: as §2
[10] = tested on: Enterococcus faecium; assay: Antibacterial activity against Enterococcus faecium 08-7 after 18 to 24 hrs by twofold serial dilution method; in short: as §1
[11] = tested on: Staphylococcus aureus; assay: Antibacterial activity against methicillin-resistant Staphylococcus aureus 08-1 after 18 to 24 hrs by twofold serial dilution method; in short: as §2
[12] = tested on: Staphylococcus epidermidis; assay: Antibacterial activity against methicillin-resistant Staphylococcus epidermidis 09-2 after 18 to 24 hrs by twofold serial dilution method; in short: as §2
[13] = tested on: Pseudomonas aeruginosa; assay: Antibacterial activity against Pseudomonas aeruginosa ATCC 27853 after 18 to 24 hrs by twofold serial dilution method; in short: as §1
[14] = tested on: Escherichia coli; assay: Antibacterial activity against Escherichia coli 08-21 after 18 to 24 hrs by twofold serial dilution method; in short: as §1
[15] = tested on: Pseudomonas aeruginosa; assay: Antibacterial activity against Pseudomonas aeruginosa 09-34 after 18 to 24 hrs by twofold serial dilution method; in short: as §1
[16] = tested on: Klebsiella pneumoniae; assay: Antibacterial activity against Klebsiella pneumoniae 09-23 after 18 to 24 hrs by twofold serial dilution method; in short: as §1
[17] = tested on: Pseudomonas aeruginosa; assay: Antibacterial activity against Pseudomonas aeruginosa 09-35 after 18 to 24 hrs by twofold serial dilution method; in short: as §1
[18] = tested on: Staphylococcus aureus; assay: Antibacterial activity against Staphylococcus aureus ATCC […] after 18 to 24 hrs by twofold serial dilution method; in short: as §1
[19] = tested on: Escherichia coli; assay: Antibacterial activity against Escherichia coli ATCC 25922 after 18 to 24 hrs by twofold serial dilution method; in short: as §1
[20] = tested on: Staphylococcus epidermidis; assay: Antibacterial activity against methicillin-resistant Staphylococcus epidermidis 09-4 after 18 to 24 hrs by twofold serial dilution method; in short: as §2
[21] = tested on: Enterococcus faecalis; assay: Antibacterial activity against Enterococcus faecalis 08-10 after 18 to 24 hrs by twofold serial dilution method; in short: as §1
[22] = tested on: Streptococcus pneumoniae; assay: Antibacterial activity against Streptococcus pneumoniae 08-2 after 18 to 24 hrs by twofold serial dilution method; in short: as §1
[23] = tested on: Klebsiella pneumoniae; assay: Antibacterial activity against Klebsiella pneumoniae 09-22 after 18 to 24 hrs by twofold serial dilution method; in short: as §1
[24] = tested on: Staphylococcus aureus; assay: Antibacterial activity against methicillin-sensitive Staphylococcus aureus 08-2 after 18 to 24 hrs by twofold serial dilution method; in short: as §2
[25] = tested on: Enterococcus faecalis; assay: Antibacterial activity against Enterococcus faecalis 08-12 after 18 to 24 hrs by twofold serial dilution method; in short: as §1

Compound | MIC [1] [µg/mL] | MIC [2] [µg/mL] | MIC [3] [µg/mL] | MIC [4] [µg/mL] | MIC [5] [µg/mL] | MIC [6] [µg/mL] | MIC [7] [µg/mL] | MIC [8] [µg/mL] | MIC [9] [µg/mL] | MIC [10] [µg/mL] | MIC [11] [µg/mL] | MIC [12] [µg/mL] | MIC [13] [µg/mL] | MIC [14] [µg/mL] | MIC [15] [µg/mL] | MIC [16] [µg/mL] | MIC [17] [µg/mL] | MIC [18] [µg/mL] | MIC [19] [µg/mL] | MIC [20] [µg/mL] | other results
CCO/N=C1\CN(c2c(F)cc3c(=O)c(C(=O)O)cn4c3c2OC[C@@H]4C)CC1/C(N)=N\OC (stereo not given in full) | > 128 | 0.25 (≈ 0.542 µM) | > 128 | > 128 | > 128 | 0.25 (≈ 0.542 µM) | > 128 | 0.5 (≈ 1.08 µM) | 0.125 (≈ 0.271 µM) | > 128 | 0.25 (≈ 0.542 µM) | 0.25 (≈ 0.542 µM) | > 128 | > 128 | > 128 | > 128 | > 128 | 0.25 (≈ 0.542 µM) | 128 (≈ 277 µM) | 0.25 (≈ 0.542 µM) | MIC [21]: 0.5 µg/mL (≈ 1.08 µM); MIC [22]: > 128 µg/mL; MIC [23]: 1 µg/mL (≈ 2.17 µM); MIC [24]: 0.25 µg/mL (≈ 0.542 µM); MIC [25]: > 128 µg/mL
CCO/N=C1\CN(c2c(F)cc3c(=O)c(C(=O)O)cn4c3c2OC[C@@H]4C)CC1/C(N)=N\OCC (stereo not given in full) | > 128 | > 128 | > 128 | 64 (≈ 135 µM) | > 128 | 8 (≈ 16.8 µM) | > 128 | 8 (≈ 16.8 µM) | > 128 | > 128 | 64 (≈ 135 µM) | > 128 | 64 (≈ 135 µM) | > 128 | > 128 | > 128 | 64 (≈ 135 µM) | 1 (≈ 2.1 µM) | 128 (≈ 269 µM) | > 128 | MIC [21]: > 128 µg/mL; MIC [22]: 64 µg/mL (≈ 135 µM); MIC [23]: > 128 µg/mL; MIC [24]: 64 µg/mL (≈ 135 µM); MIC [25]: > 128 µg/mL
CCn1cc(C(=O)O)c(=O)c2cc(F)c(N3C/C(=N\OC)C(/C(N)=N\O)C3)c(F)c21 (stereo not given) | > 128 | > 128 | 1 (≈ 2.36 µM) | 1 (≈ 2.36 µM) | > 128 | 0.25 (≈ 0.59 µM) | > 128 | 0.25 (≈ 0.59 µM) | 0.25 (≈ 0.59 µM) | > 128 | 0.25 (≈ 0.59 µM) | 1 (≈ 2.36 µM) | 1 (≈ 2.36 µM) | > 128 | 1 (≈ 2.36 µM) | > 128 | > 128 | 0.25 (≈ 0.59 µM) | 128 (≈ 302 µM) | 1 (≈ 2.36 µM) | MIC [21]: > 128 µg/mL; MIC [22]: 1 µg/mL (≈ 2.36 µM); MIC [23]: 1 µg/mL (≈ 2.36 µM); MIC [24]: 0.25 µg/mL (≈ 0.59 µM); MIC [25]: > 128 µg/mL
CCO/N=C1\CN(c2c(F)cc3c(=O)c(C(=O)O)cn(CC)c3c2F)CC1/C(N)=N\O (stereo not given) | > 128 | > 128 | > 128 | > 128 | 16 (≈ 36.6 µM) | 0.125 (≈ 0.286 µM) | > 128 | 0.125 (≈ 0.286 µM) | 0.25 (≈ 0.572 µM) | > 128 | 1 (≈ 2.29 µM) | 1 (≈ 2.29 µM) | > 128 | > 128 | > 128 | > 128 | > 128 | 1 (≈ 2.29 µM) | > 128 | 1 (≈ 2.29 µM) | MIC [21]: > 128 µg/mL; MIC [22]: 16 µg/mL (≈ 36.6 µM); MIC [23]: > 128 µg/mL; MIC [24]: 1 µg/mL (≈ 2.29 µM); MIC [25]: > 128 µg/mL
CCn1cc(C(=O)O)c(=O)c2cc(F)c(N3C/C(=N\OC)C(/C(N)=N\OC)C3)c(F)c21 (stereo not given) | > 128 | 1 (≈ 2.29 µM) | > 128 | > 128 | > 128 | 0.25 (≈ 0.572 µM) | > 128 | 0.5 (≈ 1.14 µM) | 0.25 (≈ 0.572 µM) | > 128 | 0.25 (≈ 0.572 µM) | 2 (≈ 4.57 µM) | 128 (≈ 293 µM) | > 128 | > 128 | > 128 | > 128 | 0.25 (≈ 0.572 µM) | 128 (≈ 293 µM) | 0.25 (≈ 0.572 µM) | MIC [21]: > 128 µg/mL; MIC [22]: 1 µg/mL (≈ 2.29 µM); MIC [23]: 1 µg/mL (≈ 2.29 µM); MIC [24]: 0.25 µg/mL (≈ 0.572 µM); MIC [25]: > 128 µg/mL
CCO/N=C(/N)C1CN(c2c(F)cc3c(=O)c(C(=O)O)cn(CC)c3c2F)C/C1=N\OC (stereo not given) | > 128 | 0.5 (≈ 1.11 µM) | > 128 | > 128 | > 128 | 0.25 (≈ 0.554 µM) | > 128 | 0.25 (≈ 0.554 µM) | 0.125 (≈ 0.277 µM) | > 128 | 0.25 (≈ 0.554 µM) | 0.5 (≈ 1.11 µM) | > 128 | > 128 | > 128 | > 128 | > 128 | 0.125 (≈ 0.277 µM) | > 128 | 0.125 (≈ 0.277 µM) | MIC [21]: > 128 µg/mL; MIC [22]: 16 µg/mL (≈ 35.4 µM); MIC [23]: 1 µg/mL (≈ 2.22 µM); MIC [24]: 0.25 µg/mL (≈ 0.554 µM); MIC [25]: > 128 µg/mL
